{"data": "Assay results of several laboratories", "target": "Acetylcholinesterase (ache, Electrophorus electricus, UniProt O42275)", "read-out": "enzyme activity", "mode": "inhibitor", "method": "Ellman", "note": "Protocols differ between the studies behind these lines."}
{"SMILES": "O=C(O)C(/C=C/c1c(Cl)cccc1Cl)=N\\Nc1nc(-c2ccc(F)cc2)cs1", "IC50": "0.299 µM"}
{"SMILES": "CCN(C)C(=O)Oc1ccc(CCC(=O)N2CCC(Cc3ccccc3)CC2)cc1", "IC50": "6.1 µM"}
{"SMILES": "O=[N+]([O-])c1ccc(-c2nnc(-c3ccc(OCc4cn(Cc5ccc(Cl)cc5)nn4)cc3)o2)cc1", "IC50": "> 100 µM"}
{"SMILES": "O=C(O)C(/C=C/c1c(Cl)cccc1Cl)=N\\Nc1nc(-c2ccc(Cl)cc2)cs1", "IC50": "0.092 µM"}
{"SMILES": "CC(C)(C)OC(=O)NC1CCCN(C(=O)/C=C/c2cccc(F)c2)C1 (stereo not shown)", "IC50": "37.7 µM"}
{"SMILES": "CCN(C)C(=O)Oc1ccc(CCC(=O)N(CC)CC)cc1OC", "IC50": "19.5 µM"}
{"SMILES": "Fc1ccc(-c2nnc(-c3ccc(OCc4cn(Cc5ccccc5)nn4)cc3)o2)cc1", "IC50": "> 100 µM"}
{"SMILES": "CC(C)(C)OC(=O)NC1CCCN(C(=O)/C=C/c2cccc(Cl)c2)C1 (stereo not shown)", "IC50": "> 50 µM"}
{"SMILES": "CCN(CC)C(=O)Oc1ccc(/C=C/C(=O)NC2CCN(Cc3ccccc3)CC2)cc1OC", "IC50": "2.3 µM"}
{"SMILES": "Brc1ccc(Cn2cc(COc3ccc(-c4nnc(-c5ccccc5)o4)cc3)nn2)cc1", "IC50": "> 100 µM"}
{"SMILES": "CC(C)(C)OC(=O)NC1CCCN(C(=O)/C=C/c2ccccc2Cl)C1 (stereo not shown)", "IC50": "19.7 µM"}
{"SMILES": "COc1cc(CCC(=O)N2CCC(Cc3ccccc3)CC2)ccc1OC(=O)N1CCOCC1", "IC50": "7.2 µM"}
{"SMILES": "CCOc1ccc(/C=C/C(=O)N2CCCC(NC(=O)OC(C)(C)C)C2)cc1 (stereo not shown)", "IC50": "> 50 µM"}
{"SMILES": "O=[N+]([O-])c1ccc(-c2nnc(-c3ccc(OCc4cn(Cc5ccccc5)nn4)cc3)o2)cc1", "IC50": "> 100 µM"}
{"SMILES": "CCN(CC)C(=O)Oc1ccc(CCC(=O)N2CCC(Cc3ccccc3)CC2)cc1OC", "IC50": "9.3 µM"}
{"SMILES": "CC(C)(C)OC(=O)NC1CCCN(C(=O)/C=C/c2cccc([N+](=O)[O-])c2)C1 (stereo not shown)", "IC50": "35.1 µM"}
{"SMILES": "Cc1ccc(Cn2cc(COc3ccc(-c4nnc(-c5ccccc5)o4)cc3)nn2)cc1", "IC50": "> 100 µM"}
{"SMILES": "COc1cc(/C=C/C(=O)NC2CCN(Cc3ccccc3)CC2)ccc1OC(=O)N(C)C", "IC50": "5.2 µM"}
{"SMILES": "COc1ccc(-c2nnc(-c3ccc(OCc4cn(Cc5ccccc5)nn4)cc3)o2)cc1", "IC50": "> 100 µM"}
{"SMILES": "CC(C)(C)OC(=O)NC1CCCN(C(=O)/C=C/c2ccc(Br)cc2)C1 (stereo not shown)", "IC50": "> 50 µM"}
{"SMILES": "Cc1ccc(Cn2cc(COc3ccc(-c4nnc(-c5ccc(F)cc5)o4)cc3)nn2)cc1", "IC50": "> 100 µM"}
{"SMILES": "COc1ccc(/C=C/C(=O)N2CCCC(NC(=O)OC(C)(C)C)C2)cc1 (stereo not shown)", "IC50": "> 50 µM"}
{"SMILES": "Cc1ccc(Cn2cc(COc3ccc(-c4nnc(-c5ccc([N+](=O)[O-])cc5)o4)cc3)nn2)cc1", "IC50": "> 100 µM"}
{"SMILES": "CN(C)C(=O)Oc1ccc(/C=C/C(=O)NC2CCN(Cc3ccccc3)CC2)cc1", "IC50": "5.9 µM"}
{"SMILES": "CC(C)(C)OC(=O)NC1CCCN(C(=O)/C=C/c2ccccc2Br)C1 (stereo not shown)", "IC50": "46.3 µM"}
